Experimental findings from ChEMBL document CHEMBL3399929 (Bioorg Med Chem, 2015) are described below.

Data set [1] is described as follows: Inhibition of Mycobacterium smegmatis TMC 607 ATP synthase incubated for 10 mins prior to NADH addition measured after 1 hr by luminescence assay. The arrangement: species or system Mycolicibacterium smegmatis. As to conditions: read-out: IC50.
The subject of data set [2] is Mycobacterium tuberculosis H37Rv. Put plainly: Inhibition of Mycobacterium tuberculosis H37Rv ATP synthase assessed as reduction in total ATP content at 0.5 ug/ml after 18 hrs by bead-vortexing settling method. In outline: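 H37Rv was declumped by bead-vortexing and settling, adjusted to McFarland 1, then diluted 100-fold. Portions of 1 mL in tubes with 0.5 mm glass beads were exposed to compound for 18 h at 37 °C. Samples were heated 8–10 min, chilled on ice, and bead-beater lysed. Cleared lysate ATP was measured by luciferase assay.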

The test system of data set [3] is Mycobacterium tuberculosis. As to the kind of experiment: Antimycobacterial activity against Mycobacterium tuberculosis H37Rv after 4 weeks by agar dilution assay. It is filed as functional. The note with it: for MIC: Mycobacterium tuberculosis, H37Rv, 672 h, read-out: MIC100. In outline: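 Agar dilution method. DMSO stocks (5 mg/mL) were serially diluted in DMSO, and 0.1 mL of each was mixed into 1.9 mL Middlebrook 7H10 agar with OADC and set as slants. Each tube received about 10^5 bacilli from a 3-week Lowenstein–Jensen culture suspended in saline with 0.05% Tween-80. Tubes were incubated at 37 °C for 4 weeks. MIC was the lowest concentration with no visible growth.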
(In general: In agar dilution the substance is mixed into plates at graded concentrations.)

Data set [4] in a line: Selectivity index, ratio of CC50 for African green monkey Vero cells to MIC100 for Mycobacterium tuberculosis H37Rv. Format: toxicity, cell-based. The note with it: read-out: Selectivity Index. In outline:
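Selectivity index is CC50 from the Vero resazurin assay divided by the agar-dilution MIC against H37Rv.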

Data set [5] can be described thus: Cytotoxicity against mouse bone marrow macrophages […]. It is filed as cell-based. As to conditions: macrophage.
Data set [6] can be described thus: Cytotoxicity against African green monkey Vero cells after 72 hrs yb resazurin assay. It is filed as cell-based. As to conditions: chlorocebus sabaeus. In a few lines:
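Vero cells were seeded overnight in RPMI with 10% heat-inactivated FBS at 37 °C, 5% CO2. Cells were exposed in triplicate to concentrations from 100 to 1.56 µg/mL for 72 h. Resazurin (0.1%) was then added for 4–5 h, and fluorescence was read at ex 530/em 590 nm. CC50 was derived from the fluorescence plot.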
On the technique in general: Alamar Blue is a resazurin reagent that responds to reducing activity.

Values after ≈ are worked out from the molar mass of the structure shown.

Turning to `CCN(CC)Cc1cc(N(c2cc(C)nc3cc(Cl)ccc23)S(=O)(=O)c2ccc(Cl)c(Cl)c2)ccc1O`, the IC50 – broadly, the midpoint of a concentration-inhibition curve – in data set [1] came out at 1260 nM.

Take `CO[C@H]1/C=C/O[C@@]2(C)Oc3c(C)c(O)c4c(O)c(c(/C=N/N5CCN(C)CC5)c(O)c4c3C2=O)NC(=O)/C(C)=C\C=C\[C@H](C)[C@H](O)[C@@H](C)[C@@H](O)[C@@H](C)[C@H](OC(C)=O)[C@@H]1C`: the inhibition (usually the relative decrease from the control value, in per cent) in data set [2] stood at 69.6%.

In turn, `CCN(CC)Cc1cc(N(c2cc(C)nc3cc(Cl)ccc23)S(=O)(=O)c2ccc(Cl)cc2)ccc1O` had an MIC100 in data set [3] of 6.25 µg/mL (≈ 11.5 µM). Besides, in data set [4], the selectivity ratio was over 48. The Activity entry in data set [5] is on record as “Non-toxic”. For the same compound, the CC50 (in general, the concentration giving 50% cytotoxicity) at 72 h in data set [6] is over 300 µg/mL. Also, the IC50 in data set [1] came to 530 nM.

`CCN(CC)Cc1cc(N(c2cc(C)nc3cc(Cl)ccc23)S(=O)(=O)c2ccc(Cl)s2)ccc1O` showed an MIC100 in data set [3] of 6.25 µg/mL (≈ 11.4 µM). In data set [1], the IC50 came to 360 nM.

Turning to `CCN(CC)Cc1cc(N(c2cc(C)nc3cc(Cl)ccc23)S(=O)(=O)c2cccc(C(F)(F)F)c2)ccc1O`, the IC50 in data set [1] was found to be 1360 nM.

Consider `CCN(CC)Cc1cc(N(c2cc(C)nc3cc(Cl)ccc23)S(=O)(=O)c2c(C)cc(C)cc2C)ccc1O`, for which the IC50 in data set [1] was determined as 1040 nM.

`CCN(CC)Cc1cc(N(c2cc(C)nc3cc(Cl)ccc23)S(=O)(=O)c2ccc(C#N)cc2)ccc1O`: the MIC in data set [3] is over 12.5 µg/mL. The IC50 in data set [1] came to 740 nM.

Regarding `CCN(CC)Cc1cc(N(c2cc(C)nc3cc(Cl)ccc23)S(=O)(=O)c2cccc3ccccc23)ccc1O`, the MIC in data set [3] was found to be 12.5 µg/mL (≈ 22.3 µM). For the same compound, in data set [1], the IC50 is 1000 nM.

For `CCN(CC)Cc1cc(N(c2cc(C)nc3cc(Cl)ccc23)S(=O)(=O)c2cccs2)ccc1O`, the IC50 in data set [1] is 1570 nM.

For the compound `CCN(CC)Cc1cc(N(c2cc(C)nc3cc(Cl)ccc23)S(=O)(=O)c2cc(C)cc(C)c2)ccc1O`, the IC50 in data set [1] stood at 1830 nM.

Turning to `CCN(CC)Cc1cc(N(c2cc(C)nc3cc(Cl)ccc23)S(=O)(=O)[C@@]23CCC(CC2=O)C3(C)C)ccc1O`, in data set [1], the IC50 is 3410 nM.

`CCN(CC)Cc1cc(Nc2cc(C)nc3cc(Cl)ccc23)ccc1O`: the MIC in data set [3] was over 50 µg/mL. Besides, the IC50 in data set [1] came to 5450 nM.

As to `CCN(CC)Cc1cc(N(c2cc(C)nc3cc(Cl)ccc23)S(=O)(=O)c2cccc3cccnc23)ccc1O`, in data set [1], the IC50 worked out at 1850 nM.

For `CCN(CC)Cc1cc(N(c2cc(C)nc3cc(Cl)ccc23)S(=O)(=O)c2ccc3ccccc3c2)ccc1O`, the MIC in data set [3] was over 25 µg/mL. Besides, the IC50 in data set [1] came out at 920 nM.

`CCN(CC)Cc1cc(N(c2cc(C)nc3cc(Cl)ccc23)S(=O)(=O)c2c(C(C)C)cc(C(C)C)cc2C(C)C)ccc1O`: the IC50 in data set [1] stood at 3290 nM.

As to `CCN(CC)Cc1cc(N(c2cc(C)nc3cc(Cl)ccc23)S(=O)(=O)c2cc(Cl)ccc2Cl)ccc1O`, the half-maximal inhibitory concentration (IC50) in data set [1] worked out at 1340 nM.

`CCN(CC)Cc1cc(N(c2cc(C)nc3cc(Cl)ccc23)S(=O)(=O)c2ccc([N+](=O)[O-])cc2)ccc1O` registered an MIC100 in data set [3] of 6.25 µg/mL (≈ 11.3 µM). Moreover, in data set [4], the selectivity ratio came out at 18. The compound also returned a CC50 at 72 h in data set [6] of 55 µg/mL (≈ 99.1 µM). Moreover, the IC50 in data set [1] was found to be 390 nM.
